According to the RNAGym collection of RNA variant scans (doi:10.1002/anie.201605470):

B1: Osa-1-4 twister ribozyme (parent)
chain: CCGCCUAACACUGCCAAUGCCGGUCCCAAGCCCGGAUAAAAGUGGAGGGGGCGG

Variants of: B1
Test: self-cleavage, relative activity (ratio to wild type); higher = more cleavage; co-transcriptional
How it was run: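 In vitro transcription at 37 °C for 2 h allowed the twister ribozyme to cleave itself as it was made. Its 54-nucleotide Oryza sativa template had been synthesised with 97 % wild-type base and 1 % of each other base at the 48 positions downstream of the cleavage site. A template-switching oligonucleotide was used for reverse transcription, followed by PCR amplification and deep sequencing. Whether reads carried upstream sequence set the cleavage status, and relative activity is the fraction cleaved normalised to wild type.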
With CCGCCUAACACUGCCAAUGCCGGUCCCAAGCCCGCAUAAACGUGGAGGGGGCGG the self-cleavage was 0.63. Work on CCGCCUAACACUGCCAAUGCCGGUCCCAAGCCCGAAUAAACGUGGAGGGGGCGG yielded a self-cleavage of 0.81. CCGCCUAACACUGCCAAUGCCGGUCCCAAGCCCGUAUAAACGUGGAGGGGGCGG gave a self-cleavage of 0.76. For CCGCCUAACAGUGCCAAUGCCGGUCCCAAGCCCGGAUAAACGUGGAGGGGGCGG, the self-cleavage was 0.24. CCGCCUAACAAUGCCAAUGCCGGUCCCAAGCCCGGAUAAACGUGGAGGGGGCGG gave a self-cleavage of 0.71. CCGCCUAACAUUGCCAAUGCCGGUCCCAAGCCCGGAUAAACGUGGAGGGGGCGG gave a self-cleavage of 0.81. In the case of CCGCCUAACACUGCCAAUGCCGGUCCCAAGCCCGGAGAAUAGUGGAGGGGGCGG, the self-cleavage is reported as 0.94. Variant CCGCCUAACACUGCCAAUGCCGGUCCCAAGCCCGGACAAUAGUGGAGGGGGCGG has a self-cleavage of 0.77. In the case of CCGCCUAACACUGCCAAUGCCGGUCCCAAGCCCGGAAAAUAGUGGAGGGGGCGG, the self-cleavage is reported as 0.87. For CCGCCUACCACUGCCAAUGCCGGUCCCAAGCCCGGAUAAACGUGGAGGGGGCGG, the self-cleavage was 0.09. CCGCCUAUCACUGCCAAUGCCGGUCCCAAGCCCGGAUAAACGUGGAGGGGGCGG gave a self-cleavage of 0.16. For CCGCCUAGCACUGCCAAUGCCGGUCCCAAGCCCGGAUAAACGUGGAGGGGGCGG, the self-cleavage was 0.24. Work on CCGCCUAACACUGCCAAUGCCGGUCCCAAGUCCGGAUAAACGUGGAGGGGGCGG yielded a self-cleavage of 0.8. In the case of CCGCCUAACACUGCCAAUGCCGGUCCCAAGGCCGGAUAAACGUGGAGGGGGCGG, the self-cleavage is reported as 0.09. Variant CCGCCUAACACUGCCAAUGCCGGUCCCAAGACCGGAUAAACGUGGAGGGGGCGG has a self-cleavage of 0.04. CCGCCUAACACUGCCAAUGACGGUCCCAAGCCCGGAUAAACGUGGAGGGGGCGG gave a self-cleavage of 0.92. In the case of CCGCCUAACACUGCCAAUGGCGGUCCCAAGCCCGGAUAAACGUGGAGGGGGCGG, the self-cleavage is reported as 0.13. In the case of CCGCCUAACACUGCCAAUGUCGGUCCCAAGCCCGGAUAAACGUGGAGGGGGCGG, the self-cleavage is reported as 0.95. For CCGCCUAAUACUGCCAAUGCCGGUCCCAAGCCCGGAUAAACGUGGAGGGGGCGG, the self-cleavage was 0.79. With CCGCCUAAAACUGCCAAUGCCGGUCCCAAGCCCGGAUAAACGUGGAGGGGGCGG the self-cleavage was 0.39. For CCGCCUAAGACUGCCAAUGCCGGUCCCAAGCCCGGAUAAACGUGGAGGGGGCGG, the self-cleavage was 0.41. In the case of CCGCCUAACACUGCCAAUGCCGGUCCCAAGCCCGGAUAAUAGCGGAGGGGGCGG, the self-cleavage is reported as 0.13. CCGCCUAACACUGCCAAUGCCGGUCCCAAGCCCGGAUAAUAGGGGAGGGGGCGG gave a self-cleavage of 0.1. Variant CCGCCUAACACUGCCAAUGCCGGUCCCAAGCCCGGAUAAUAGAGGAGGGGGCGG has a self-cleavage of 0.18. CCGCCUAACACUGCCAAUGCCGGUCCCAAGCGCGGAUAAACGUGGAGGGGGCGG showed a self-cleavage of 0.11. Variant CCGCCUAACACUGCCAAUGCCGGUCCCAAGCACGGAUAAACGUGGAGGGGGCGG has a self-cleavage of 0.08. For CCGCCUAACACUGCCAAUGCCGGUCCCAAGCUCGGAUAAACGUGGAGGGGGCGG, the self-cleavage was 0.09. CCGCCUAACACUGCCAAUGCCGGUCCCAAGCCCCGAUAAACGUGGAGGGGGCGG gave a self-cleavage of 0.32. Work on CCGCCUAACACUGCCAAUGCCGGUCCCAAGCCCAGAUAAACGUGGAGGGGGCGG yielded a self-cleavage of 0.76. Work on CCGCCUAACACUGCCAAUGCCGGUCCCAAGCCCUGAUAAACGUGGAGGGGGCGG yielded a self-cleavage of 0.73. In the case of CCGCCUAACACUGCCAAUGCCGGUCCCAAGCCCGGAUAAACGUGGAGGGGGGGG, the self-cleavage is reported as 1.04. CCGCCUAACACUGCCAAUGCCGGUCCCAAGCCCGGAUAAACGUGGAGGGGGUGG showed a self-cleavage of 1.03. Work on CCGCCUAACACUGCCAAUGCCGGUCCCAAGCCCGGAUAAACGUGGAGGGGGAGG yielded a self-cleavage of 0.94. In the case of CCGCCUAACACUGCCAAUGCCGGUCCCAAGCCCGGAUAAACGUGGAGCGGGCGG, the self-cleavage is reported as 0.1. Work on CCGCCUAACACUGCCAAUGCCGGUCCCAAGCCCGGAUAAACGUGGAGUGGGCGG yielded a self-cleavage of 0.07. CCGCCUAACACUGCCAAUGCCGGUCCCAAGCCCGGAUAAACGUGGAGAGGGCGG gave a self-cleavage of 0.08. With CCGCCUAACACUACCAAUGCCGGUCCCAAGCCCGGAUAAACGUGGAGGGGGCGG the self-cleavage was 0.08. In the case of CCGCCUAACACUUCCAAUGCCGGUCCCAAGCCCGGAUAAACGUGGAGGGGGCGG, the self-cleavage is reported as 0.04. In the case of CCGCCUAACACUCCCAAUGCCGGUCCCAAGCCCGGAUAAACGUGGAGGGGGCGG, the self-cleavage is reported as 0.02. Work on CCGCCUAACACUGCCAAUGCCGGUCCCAAGCCAGGAUAAACGUGGAGGGGGCGG yielded a self-cleavage of 0.13. Work on CCGCCUAACACUGCCAAUGCCGGUCCCAAGCCUGGAUAAACGUGGAGGGGGCGG yielded a self-cleavage of 0.7. With CCGCCUAACACUGCCAAUGCCGGUCCCAAGCCGGGAUAAACGUGGAGGGGGCGG the self-cleavage was 0.09. Variant CCGCCUAACACUGCUAAUGCCGGUCCCAAGCCCGGAUAAACGUGGAGGGGGCGG has a self-cleavage of 0.36. CCGCCUAACACUGCGAAUGCCGGUCCCAAGCCCGGAUAAACGUGGAGGGGGCGG gave a self-cleavage of 0.14. Work on CCGCCUAACACUGCAAAUGCCGGUCCCAAGCCCGGAUAAACGUGGAGGGGGCGG yielded a self-cleavage of 0.27. CCGCCUAACACUGCCAAUGCCGGUCCUAAGCCCGGAUAAACGUGGAGGGGGCGG gave a self-cleavage of 0.12. Work on CCGCCUAACACUGCCAAUGCCGGUCCAAAGCCCGGAUAAACGUGGAGGGGGCGG yielded a self-cleavage of 0.13. Work on CCGCCUAACACUGCCAAUGCCGGUCCGAAGCCCGGAUAAACGUGGAGGGGGCGG yielded a self-cleavage of 0.06.
